# Measurements as given in ChEMBL document CHEMBL3525972, “Characterization of aldehyde oxidase enzyme activity in cryopreserved human hepatocytes” (Drug Metab Dispos, 2012).
# Tests used:
# Aldehyde oxidase [1] = molecular target: T1, Aldehyde oxidase (Homo sapiens, UniProt Q06278); assay: Retention time in cryopreserved human hepatocytes assessed as aldehyde oxidase-mediated metabolite formation treated with 10 uM of XK-469 by LC-MS extracted ion chromatogram analysis; assay type: ADME, cell-based, Hepatocyte
# T1 sequence (Q06278 whole entry): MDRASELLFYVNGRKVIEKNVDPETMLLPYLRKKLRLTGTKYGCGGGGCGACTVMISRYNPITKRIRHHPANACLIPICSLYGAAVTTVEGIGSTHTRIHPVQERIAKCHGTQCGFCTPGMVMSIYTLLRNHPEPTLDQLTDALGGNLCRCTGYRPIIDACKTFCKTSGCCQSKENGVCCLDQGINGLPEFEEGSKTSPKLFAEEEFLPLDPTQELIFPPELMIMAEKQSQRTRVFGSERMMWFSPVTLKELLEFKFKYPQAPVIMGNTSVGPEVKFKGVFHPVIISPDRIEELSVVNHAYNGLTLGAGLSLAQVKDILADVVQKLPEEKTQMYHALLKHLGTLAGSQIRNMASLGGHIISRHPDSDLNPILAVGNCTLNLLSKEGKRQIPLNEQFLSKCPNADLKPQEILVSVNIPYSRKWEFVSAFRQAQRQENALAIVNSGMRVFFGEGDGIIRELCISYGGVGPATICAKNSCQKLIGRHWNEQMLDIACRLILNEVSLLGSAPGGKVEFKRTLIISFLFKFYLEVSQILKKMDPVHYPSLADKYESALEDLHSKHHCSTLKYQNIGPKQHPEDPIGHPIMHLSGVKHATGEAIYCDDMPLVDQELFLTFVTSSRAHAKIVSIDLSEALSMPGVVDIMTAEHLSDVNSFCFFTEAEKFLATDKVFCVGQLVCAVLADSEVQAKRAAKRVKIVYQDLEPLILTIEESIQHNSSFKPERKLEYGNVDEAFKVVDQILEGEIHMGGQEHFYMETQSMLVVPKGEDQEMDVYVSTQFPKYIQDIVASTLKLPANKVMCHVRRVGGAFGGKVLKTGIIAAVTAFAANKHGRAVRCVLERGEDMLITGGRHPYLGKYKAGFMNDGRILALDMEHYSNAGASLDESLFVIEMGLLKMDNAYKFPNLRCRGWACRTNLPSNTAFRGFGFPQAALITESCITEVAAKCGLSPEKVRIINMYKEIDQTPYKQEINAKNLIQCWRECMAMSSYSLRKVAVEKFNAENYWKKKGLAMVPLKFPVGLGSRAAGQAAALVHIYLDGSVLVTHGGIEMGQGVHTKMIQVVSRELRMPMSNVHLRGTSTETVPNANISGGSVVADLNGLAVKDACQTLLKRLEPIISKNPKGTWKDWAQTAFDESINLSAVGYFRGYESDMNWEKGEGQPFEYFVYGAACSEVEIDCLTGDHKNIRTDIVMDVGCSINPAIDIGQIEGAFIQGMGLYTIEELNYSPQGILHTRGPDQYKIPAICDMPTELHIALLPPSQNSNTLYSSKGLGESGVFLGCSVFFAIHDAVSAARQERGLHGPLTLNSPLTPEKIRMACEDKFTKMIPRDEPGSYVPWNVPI
# Outline: (§1)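 Cryopreserved human hepatocytes (lot OOO) were thawed for ~2 min at 37°C, diluted 1/50 in warm recovery medium or WME, spun at 100 x g for 6 min, and resuspended in WME at a final 2.0 x 10^6 cells/mL. They were incubated with 10 µM substrate for 120 min at 37°C. Reactions were stopped with two volumes of cold acetonitrile, then spun, dried under N2 and reconstituted. Read-out was positive-ESI Orbitrap LC-MS extracted ion chromatograms.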
# clinical = details: human, in vivo
# Aldehyde oxidase [2] = molecular target: T1, Aldehyde oxidase; assay: Drug metabolism in cryopreserved human hepatocytes assessed as aldehyde oxidase-mediated metabolite formation at 10 uM by LC-MS extracted ion chromatogram analysis in presence of hydralazine
# Aldehyde oxidase [3] = molecular target: T1, Aldehyde oxidase; assay: Drug metabolism in cryopreserved human hepatocytes assessed as aldehyde oxidase-mediated parent compound retention time at 10 uM by LC-MS extracted ion chromatogram analysis; assay type: ADME, cell-based, Hepatocyte
# Outline: as §1, with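 “cells/mL.” for “cells/mL. They were incubated with 10 µM substrate for 120 min at 37°C.”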
# Aldehyde oxidase [4] = molecular target: T1, Aldehyde oxidase; assay: Retention time in cryopreserved human hepatocytes assessed as aldehyde oxidase-mediated metabolite formation treated with 10 uM of zaleplon by LC-MS extracted ion chromatogram analysis; assay type: ADME, cell-based, Hepatocyte
# Outline: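 Cryopreserved human hepatocytes (Lot OOO), thawed at 37°C, spun at 100 x g, resuspended in Williams' Medium E, then incubated at 2.0 x 10^6 cells/mL with 10 µM substrate for 120 min at 37°C. Quenched with two volumes of cold acetonitrile, centrifuged, supernatant dried under N2 and reconstituted in 85:15 water/acetonitrile (0.1% formic acid). Analysed by high-resolution ESI-positive Orbitrap LC-MS using extracted ion chromatograms.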
# Aldehyde oxidase [5] = molecular target: T1, Aldehyde oxidase; assay: Drug level in cryopreserved human hepatocytes assessed as aldehyde oxidase-mediated metabolite formation treated with 10 uM of BIBU1476 by LC-MS extracted ion chromatogram analysis; assay type: ADME, cell-based, Hepatocyte
# Aldehyde oxidase [6] = molecular target: T1, Aldehyde oxidase; assay: Drug level in cryopreserved human hepatocytes assessed as aldehyde oxidase-mediated metabolite formation treated with 10 uM of BIBX1382 by LC-MS extracted ion chromatogram analysis; assay type: ADME, cell-based, Hepatocyte; outline: as §1
# Aldehyde oxidase [7] = molecular target: T1, Aldehyde oxidase; assay: Retention time in cryopreserved human hepatocytes assessed as aldehyde oxidase-mediated metabolite formation treated with 10 uM of O6-benzylguanine by LC-MS extracted ion chromatogram analysis; assay type: ADME, cell-based, Hepatocyte; outline: as §1
# [8] = Oral bioavailability in human; assay type: ADME, organism-based; details: in vivo
# Aldehyde oxidase [9] = molecular target: T1, Aldehyde oxidase; assay: Drug metabolism in cryopreserved human hepatocytes assessed as aldehyde oxidase-mediated 8-(3-chloro-4-fluorophenylamino)-2-imino-2,3-dihydropyrimido[5,4-d]pyrimidin-3-ium formation at 10 uM by LC-MS extracted ion chromatogram analysis; assay type: ADME, cell-based, Hepatocyte; outline: as §1
# Aldehyde oxidase [10] = molecular target: T1, Aldehyde oxidase; assay: Drug metabolism in cryopreserved human hepatocytes assessed as aldehyde oxidase-mediated N-(but-1-en-2-yl)-8-(3-chloro-4-fluorophenylamino)pyrimido[5,4-d]pyrimidin-2-aminium formation at 10 uM by LC-MS extracted ion chromatogram analysis; assay type: ADME, cell-based, Hepatocyte; outline: as §1
# Aldehyde oxidase [11] = molecular target: T1, Aldehyde oxidase; assay: Drug metabolism in cryopreserved human hepatocytes assessed as aldehyde oxidase-mediated 3-(8-(3-chloro-4-fluorophenylamino)pyrimido[5,4-d]pyrimidin-2-ylamino)pent-4-en-1-ylium formation at 10 uM by LC-MS extracted ion chromatogram analysis; assay type: ADME, cell-based, Hepatocyte; outline: as §1
# Aldehyde oxidase [12] = molecular target: T1, Aldehyde oxidase; assay: Drug metabolism in cryopreserved human hepatocytes assessed as aldehyde oxidase-mediated 8-(3-chloro-4-fluorophenylamino)-2-imino-6-oxo-2,3,5,6-tetrahydropyrimido[5,4-d]pyrimidin-3-ium formation at 10 uM by LC-MS extracted ion chromatogram analysis; assay type: ADME, cell-based, Hepatocyte; outline: as §1
# Aldehyde oxidase [13] = molecular target: T1, Aldehyde oxidase; assay: Drug metabolism in cryopreserved human hepatocytes assessed as aldehyde oxidase-mediated 3-(8-(3-chloro-4-fluorophenylamino)-6-oxo-6,7-dihydropyrimido[5,4-d]pyrimidin-2-ylamino)pent-4-en-1-ylium formation at 10 uM by LC-MS extracted ion chromatogram analysis; assay type: ADME, cell-based, Hepatocyte; outline: as §1
# Aldehyde oxidase [14] = molecular target: T1, Aldehyde oxidase; assay: Drug metabolism in cryopreserved human hepatocytes assessed as aldehyde oxidase-mediated N-(but-1-en-2-yl)-8-(3-chloro-4-fluorophenylamino)-6-oxo-6,7-dihydropyrimido[5,4-d]pyrimidin-2-aminium formation at 10 uM by LC-MS extracted ion chromatogram analysis; assay type: ADME, cell-based, Hepatocyte; outline: as §1
# Aldehyde oxidase [15] = molecular target: T1, Aldehyde oxidase; assay: Retention time in cryopreserved human hepatocytes assessed as aldehyde oxidase-mediated metabolite formation treated with 10 uM of carbazeran by LC-MS extracted ion chromatogram analysis; assay type: ADME, cell-based, Hepatocyte; outline: as §1
structure (smiles),measurement,setting,value
C[C@@H](Oc1ccc(OC2N=c3cc(Cl)ccc3=NC2=O)cc1)C(=O)O (some centres undefined),Retention_time,Aldehyde oxidase [1],15.7 min
Nc1nc(OCc2ccccc2)c2[nH]cnc2n1 [6-O-BENZYLGUANINE],clearance,clinical,15.6 mL/min/kg
same,Drug metabolism,Aldehyde oxidase [2],metabolite_not_detected
same,Retention_time,Aldehyde oxidase [3],10.5 min
CCN(C(C)=O)c1cccc(-c2cc(=O)[nH]c3c(C#N)cnn23)c1,Retention_time,Aldehyde oxidase [4],12.7 min
CCN(C(C)=O)c1cccc(-c2ccnc3c(C#N)cnn23)c1 [ZALEPLON],clearance,clinical,15.7 mL/min/kg
same,Retention_time,Aldehyde oxidase [3],14.5 min
C=C(CC)Nc1ncc2nc(=O)[nH]c(Nc3ccc(F)c(Cl)c3)c2n1,Drug metabolism,Aldehyde oxidase [5],metabolite_detected
C=CC(CC)Nc1ncc2ncnc(Nc3ccc(F)c(Cl)c3)c2n1 (centres undefined),Drug metabolism,Aldehyde oxidase [6],metabolite_detected
Nc1nc(OCc2ccccc2)c2[nH]c(O)nc2n1,Retention_time,Aldehyde oxidase [7],12.5 min
C=C(CC)Nc1ncc2ncnc(Nc3ccc(F)c(Cl)c3)c2n1,Drug metabolism,Aldehyde oxidase [6],metabolite_detected
N=c1nc2c(Nc3ccc(F)c(Cl)c3)nc(=O)[nH]c2c[nH]1,Drug metabolism,Aldehyde oxidase [5],metabolite_detected
CN1CCC(Nc2ncc3ncnc(Nc4ccc(F)c(Cl)c4)c3n2)CC1 [FALNIDAMOL],bioavailability,[8],2%
same,clearance,clinical,25 mL/min/kg
same,Drug metabolism,Aldehyde oxidase [9],metabolite_detected
same,Drug metabolism,Aldehyde oxidase [2],metabolite_not_detected
same,Retention time,Aldehyde oxidase [3],12.5 min
same,Drug metabolism,Aldehyde oxidase [10],metabolite_detected
same,Drug metabolism,Aldehyde oxidase [11],metabolite_detected
CCNC(=O)OC1CCN(c2nncc3cc(OC)c(OC)cc23)CC1 [CARBAZERAN],bioavailability,[8],< 5%
Nc1ncc2ncnc(Nc3ccc(F)c(Cl)c3)c2n1,Drug metabolism,Aldehyde oxidase [6],metabolite_detected
CN1CCC(Nc2ncc3nc(=O)[nH]c(Nc4ccc(F)c(Cl)c4)c3n2)CC1,Drug metabolism,Aldehyde oxidase [12],metabolite_detected
same,Drug metabolism,Aldehyde oxidase [13],metabolite_detected
same,Retention time,Aldehyde oxidase [3],10.7 min
same,Drug metabolism,Aldehyde oxidase [14],metabolite_detected
C=CC(CC)Nc1ncc2nc(=O)[nH]c(Nc3ccc(F)c(Cl)c3)c2n1 (centres undefined),Drug metabolism,Aldehyde oxidase [5],metabolite_detected
C[C@@H](Oc1ccc(Oc2cnc3ccc(Cl)cc3n2)cc1)C(=O)O [R(+)XK469],clearance,clinical,< 1 mL/min/kg
same,Retention_time,Aldehyde oxidase [3],17.4 min
CCNC(=O)OC1CCN(c2n[nH]c(=O)c3cc(OC)c(OC)cc23)CC1,Retention_time,Aldehyde oxidase [15],13.9 min
